# Source: PubChem
# This is a sample that favours compounds with a hit; in the whole collection about 3.5% have one here.
# RGS4 act – potentiators or activators of RGS4; HEK293 M3R/inducible RGS4, carbachol calcium flux Fluo4; hits give low values; B-score at 10 µM; hit rate 0.92% among 310,000; AID 463111;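 active = B-score of the integrated calcium signal more than 4 SD below the library mean, with starting fluorescence not abnormally high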;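 also: negative B-score means reduced calcium response which marks RGS4 activation or potentiation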
#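 Test system: HEK293 cells with stable M3R and inducible RGS4; also added: carbachol at ECmax as muscarinic agonist stimulus; schedule: dye loading 30 min 37 °C, buffer rest 30 min RT; technique: kinetic calcium fluorescence imaging with Fluo4-AM dye, 2 µM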
# MrgX1 antag – blocks BAM8-22 activation of human MrgX1 receptor; AID 588676; hit rate 1.3% among 310,000; Q96LB2; B-score at 10 µM; MRGX1-HEK293 calcium flux, Fluo-4, BAM8-22 antagonism; hits give low values;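 active = calcium-response B-score plate-corrected more than 3 library SD below zero, starting fluorescence within 5 deviations, no agonist response on first addition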;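 also: peak minus trough fluorescence over baseline after final BAM8-22 challenge near maximal dose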
# Target sequence (Q96LB2 whole entry, looked up): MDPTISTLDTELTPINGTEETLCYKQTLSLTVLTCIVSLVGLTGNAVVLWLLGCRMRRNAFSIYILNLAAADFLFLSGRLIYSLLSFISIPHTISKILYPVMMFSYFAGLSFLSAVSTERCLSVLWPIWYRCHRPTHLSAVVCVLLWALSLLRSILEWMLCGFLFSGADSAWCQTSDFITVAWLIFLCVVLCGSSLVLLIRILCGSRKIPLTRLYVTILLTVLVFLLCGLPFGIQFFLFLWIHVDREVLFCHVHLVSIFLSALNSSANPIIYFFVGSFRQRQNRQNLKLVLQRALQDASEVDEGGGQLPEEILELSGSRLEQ
# RGS4 block – human RGS4 inhibition; AID 463165; HEK293 M3R/RGS4 inducible, Fluo-4 calcium flux; hits give high values; triggered by carbachol at its EC20; B-score at 10 µM; hit rate 0.45% among 310,000;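 active = B-score, a plate-corrected calcium signal, over three deviations above library mean, with baseline fluorescence within five deviations of library mean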;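 also: RGS4 expression induced by doxycycline in cells with stable M3 receptor; B-score is computed from the integrated fluorescence ratio over baseline after carbachol; higher B-score means a larger calcium signal and so more RGS4 inhibition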
# Target sequence (P49798 whole entry, looked up): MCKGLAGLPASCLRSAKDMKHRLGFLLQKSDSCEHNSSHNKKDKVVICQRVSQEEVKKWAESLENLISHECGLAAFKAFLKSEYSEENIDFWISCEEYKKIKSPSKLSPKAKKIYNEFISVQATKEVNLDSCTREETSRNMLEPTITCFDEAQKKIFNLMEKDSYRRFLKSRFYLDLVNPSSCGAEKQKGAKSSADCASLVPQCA
# MrgX1 agonist – activates human MrgX1 receptor signaling; Q96LB2; MrgX1-HEK293 cells, Fluo-4 calcium fluorescence, agonist mode; hits give high values; B-score at 10 µM; hit rate 0.44% among 310,000; AID 588627;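 active = calcium response B-score plate-corrected fluorescence ratio at least 3 library SD, with starting fluorescence B-score inside 5 SD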
#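 Material: MrgX1-expressing HEK293 cells; input: 15,000 cells per well; doses: test compound given as first of three sequential additions; schedule: overnight plating before 1 h dye loading; technique: Fluo-4 NW calcium-flux fluorescence, kinetic read; evaluation: baseline-normalised fluorescence change ratio, B-scored; control set: plate-wise positive and negative controls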
# MrgX1 PAM – allosterically activates human MrgX1 receptor signaling; hit rate 0.63% among 310,000; MrgX1-HEK293, Fluo-4 calcium flux, FDSS; hits give high values; Q96LB2; B-score at 10 µM; AID 588675;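 active = plate-corrected calcium response at least 3 library SD above typical, normal starting fluorescence, not activating the receptor alone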;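 also: compound read alongside a low EC10 to EC30 dose of BAM8-22 agonist; peak minus trough fluorescence over baseline measured at the second addition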
# MrgX1 PAM conf – confirmation of human MrgX1 receptor positive allosteric modulators | shares compounds with MrgX1 PAM | MrgX1-HEK293, Fluo-4 calcium fluorescence, FDSS | activation (ratio percentage), % at 10 µM | hit rate 13% among 1,200 | AID 602413;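 active = ratio at least 3 SD above the weak peptide control, stable starting fluorescence, no direct agonism earlier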;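 also: compound followed by low BAM8-22 agonist challenge near EC20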
# MrgX1 ant reconf – human MrgX1 receptor antagonism, re-confirmation screen | AID 602420 | hit rate 19% among 2,300 | remaining BAM8-22 calcium response % of control (hits give low values), % at 10 µM | shares compounds with MrgX1 antag | MrgX1-HEK293, BAM8-22 calcium flux, Fluo-4; hits give low values;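 active = remaining agonist calcium response no higher than 100% minus 3 SD of agonist-only control wells, with starting fluorescence near control levels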;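 also: agonist BAM8-22 given at a near maximal EC90 to ECmax level; peak minus minimum fluorescence divided by baseline after agonist addition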
# HEK293 Ca flux – counter-screen for MrgX1 antagonists: effect in parental HEK293 cells; AID 624111; shares compounds with MrgX1 antag; Fluo-4 calcium fluorescence, FDSS; hit rate 2% among 4,000; fluorescence ratio F(max-min)/F0 at 10 µM;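 active = duplicate-averaged calcium fluorescence ratio at least three times the standard deviation of buffer wells, a nonspecific response in parental cells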
# HEK293 Ca counter – MrgX1 allosteric activator counter-screen hit in parental HEK293 cells | shares compounds with MrgX1 antag | parental HEK293 calcium flux, Fluo-4 fluorescence ratio; hits give high values | fluorescence ratio F(max-min)/F0 at 10 µM | hit rate 0.4% among 4,000 | AID 624114;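 active = calcium fluorescence ratio, averaged over duplicates, at least 3 SD of the buffer-well ratio, meaning a nonspecific response in receptor-free cells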;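 also: untransfected parental HEK293 lacking MrgX1 used as counterscreen for MrgX1 allosteric activators; fluorescence change taken during the second addition on a kinetic imager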
# HEK293 Ca cntr2 – activity in parental HEK293 cells lacking MrgX1 receptor; hit rate 8.7% among 4,000; AID 624115; shares compounds with MrgX1 antag; fluorescence ratio F(max-min)/F0 at 10 µM; Fluo-4 calcium fluorescence (FDSS); hits give high values;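 active = calcium fluorescence ratio at least three times the spread of buffer wells, meaning a non-specific response in parental cells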
# Numbers without * were called inactive; i = inactive; · = no result given.
SMILES,RGS4 act,MrgX1 antag,RGS4 block,MrgX1 agonist,MrgX1 PAM,MrgX1 ant reconf,HEK293 Ca flux,HEK293 Ca counter,HEK293 Ca cntr2,others
O=c1cc(-c2ccccc2Cl)oc2c(NS(=O)(=O)c3ccccc3OC(F)(F)F)ccc(O)c12,i,i,i,i,i,·,·,·,·,
O=C(c1ccc(Br)cc1)N1CCN(Cc2ccccc2)CC1,i,i,i,i,6.5*,·,i,i,i,MrgX1 PAM conf=i
CCOC(=O)c1c(-c2ccc(C)cc2)csc1NC1=NS(=O)(=O)c2ccccc21,i,-6.8*,i,i,i,i,i,i,i,
COc1cccc(-c2c(C(=O)N/N=C/c3ccc(C)o3)nnn2-c2nonc2N)c1,i,i,i,i,i,·,·,·,·,
O=C(Nc1ccccc1F)Oc1cccc(OC(=O)Nc2ccccc2F)c1,i,i,i,i,7.5*,·,i,i,i,MrgX1 PAM conf=i
Oc1c(Br)cc(Cl)cc1C=Nc1ccccc1Br,i,i,i,i,i,·,·,·,·,
O=C(CSc1nnc2ccc(-c3ccccn3)nn12)NCCc1ccccc1,i,-13*,i,i,i,84%*,i,i,i,
O=C(O)c1ccc(CNCc2ccc(Cl)cc2)cc1,i,i,i,i,i,·,·,·,·,
CC(C)(C)N(Cc1ccccc1)C(=O)COC(=O)c1ccccc1SCC(=O)N1CCCC1,i,i,i,i,i,·,·,·,·,
NC(=O)c1oc2ccccc2c1NC(=O)C1CC(=O)N(c2ccccc2)C1 (centres undefined),i,i,i,i,i,·,·,·,·,
CCc1nnc(N/N=C/c2ccc(N3CCC(C)CC3)c([N+](=O)[O-])c2)n1N,i,i,i,i,i,·,·,·,·,
O=C(NCC(c1ccco1)N1CCc2ccccc2C1)C(=O)Nc1ccc(F)cc1F (centres undefined),i,-5.8*,i,i,i,i,i,i,i,
O=C(O)c1ccc(CNCc2ccc(Cl)cc2Cl)cc1,i,-5*,i,i,i,i,i,i,i,
Cc1ccc(Oc2ccc(Cl)cc2N)cc1,i,i,i,i,6.8*,·,i,i,i,MrgX1 PAM conf=i
CCOc1ccc(-c2noc(CCCC(=O)NC3CCCCC3)n2)cc1OC,i,i,i,i,i,·,·,·,·,
Cc1nc(-c2cccc(NC(=O)C3CCCCC3)c2)cs1,i,i,i,i,17*,·,i,i,i,MrgX1 PAM conf=i
Cn1c(=O)n(Cc2ccccc2)c2ccccc21,i,i,i,i,i,·,·,·,·,
Cc1ccccc1OCC(=O)Nc1ccc2c(c1)OCO2,i,-4.5*,i,i,i,84%*,i,i,i,
OCCn1c(-c2ccc3c(c2)OCO3)csc1=Nc1ccccc1,i,i,i,i,12*,·,i,i,i,MrgX1 PAM conf=i
COc1ccccc1/C=N/NC(=O)CCn1cnc2ccccc21,i,i,i,i,i,·,·,·,·,
O=C(COC(=O)c1cccs1)c1ccccc1,i,i,i,i,18*,·,i,i,i,MrgX1 PAM conf=i
Cc1cccc(C(=O)N2CCCC(CCC(=O)N3CCN(c4ccccn4)CC3)C2)c1C (centres undefined),i,i,i,i,9.4*,·,i,i,i,MrgX1 PAM conf=i
Cn1c(=O)c(C(=O)NCCCc2ccccc2)c(O)c2ccccc21,i,i,i,i,i,·,·,·,·,
O=C(CSc1nnc(-c2ccccc2Cl)o1)N1CCCCC1,i,-4.9*,i,i,i,i,i,i,i,
O=C(NCc1ccccc1)c1ccc2c(=O)[nH]c3c(C(=O)NCC4CCCO4)sc(=S)n3c2c1 (centres undefined),i,i,i,i,i,·,·,·,·,
SMILES,RGS4 act,MrgX1 antag,RGS4 block,MrgX1 agonist,MrgX1 PAM,MrgX1 ant reconf,HEK293 Ca flux,HEK293 Ca counter,HEK293 Ca cntr2,others
COc1ccc(C(=O)/C(C#N)=N/Nc2cccc([N+](=O)[O-])c2)cc1,i,·,i,·,·,·,·,·,·,
CCOc1ccc(CNC(=O)CCS(=O)(=O)c2ccc3c(c2)NC(=O)CO3)cc1OC,i,i,i,i,i,·,·,·,·,
NC(=S)N/N=C/c1ccc2cccc(OCc3ccccc3)c2n1,i,i,i,i,i,·,·,·,·,
Cc1cccc(S(=O)(=O)Nc2cccc3c2C(=O)c2ccccc2-3)c1,i,i,i,i,15*,·,i,i,47*,MrgX1 PAM conf=i
O=S(=O)(NC1CCCCC1N1CCN(c2ccccc2F)CC1)c1ccc(Cl)cc1 (centres undefined),i,-9.6*,i,i,i,i,i,i,i,
CN(C)S(=O)(=O)Oc1cccc(C(=O)Nc2ccc(Cl)cc2)c1,i,i,i,i,7.7*,·,i,i,i,MrgX1 PAM conf=i
COc1ccccc1-n1cnnc1SCC(=O)c1cc(C)n(Cc2cccs2)c1C,i,i,i,i,i,·,·,·,·,
CCOCCc1nnc(NC(=O)C2CC(=O)N(c3ccc(OCC)cc3)C2)s1 (centres undefined),i,i,i,i,i,·,·,·,·,
Cc1cc(C(=O)CSc2nc3ccccc3[nH]2)c(C)n1CC1CCCO1 (centres undefined),i,-8.1*,i,i,i,9.7%*,i,i,i,
COc1ccc(Nc2ccccc2NC(=O)c2ccccc2Br)cc1,i,i,i,i,i,·,·,·,·,
Cc1ccc[n+](C2C(c3ccc([N+](=O)[O-])cc3)C(C#N)=C([S-])NC2(O)C2CC2)c1 (centres undefined),i,i,i,i,i,·,·,·,·,
Cc1cccc(OCC(=O)Nc2ccccc2N2CCCCC2)c1C,i,i,i,i,i,·,·,·,·,
Cc1ccc(-c2cc(-c3n[nH]c(=S)n3C)c3ccccc3n2)cc1,i,i,i,i,11*,·,i,i,i,MrgX1 PAM conf=i
O=C(Nc1ccc2c(c1)OCO2)c1cnn2c(C(F)(F)F)cc(-c3ccco3)nc12,·,i,·,i,i,·,·,·,·,
O=C(Cc1ccc(Br)cc1)N1CCN(C(=O)c2ccco2)CC1,i,i,i,i,i,·,·,·,·,
O=C(Nc1ccccc1C(=O)NCCc1ccccc1)c1cnccn1,i,i,i,i,i,·,·,·,·,
